Source: PubChem BioAssay
A1 apoptosis 2 = blocks A1, raising caspase activity. MEF A1-2A-BIM cells, caspase-Glo luminescence, 3 h; percent of clofoctol response, DMSO zero. caspase activation, % (concentration not given with the values). 24,000 tested, under 10 active. AID 2465; in the data active = caspase activation above about 5.9%
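Evaluation: Caspase-3/7 activity from luminescence increase | Assay system: A1-2A-BIM mouse embryonic fibroblasts | Quantity: 2500 MEF cells/well | Medium: RPMI-1640 plus 10% FBS | Detection: Caspase-Glo 3/7 luminescence, 1 h at room temperature | Dosing: 50 nL compound per well, pinned | Timing: Cells settled overnight, compound exposure 3 h at 37 °C, 5% CO2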
INS-1E rescue = INS-1E beta cell protection from cytokine death; INS-1E cytokine-induced death, ATP luminescence, 48 h; normalised: neutral wells 0, positive control 100; protection from cytokine-induced ATP loss, % at 10 µM; actives 0.1% (n = 20,000);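 active = mean replicate protection from cytokine-induced ATP loss at least 50% and at least 75% of replicates each reaching 50%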
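assay system = INS-1E rat insulinoma cells | amount = 8000 cells per well | medium = phenol-red-free RPMI with 5% fetal bovine serum | doses = one compound concentration, pin transfer | timing = 48 h cytokine plus compound treatment, 10 min reagent incubation | also added = IL-1β, TNF-α and IFN-γ cytokine mix | signal = CellTiter-Glo luminescence measuring cellular ATP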
T cruzi HTS = blocks T. cruzi growth inside host cells. intracellular Trypanosoma cruzi in host cells, plate reader. activity score (inhibition), % at 5.01 µM. actives 4.9% (n = 22,000); in the data active = activity score above about 55%;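 note: parasites and compound incubated about four days before reading; 0% = median of neutral control wells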
An asterisk follows results filed as active; ? = inconclusive; nt = no result given. The full list was thinned out, with hits kept by preference.

SMILES	A1 apoptosis 2	INS-1E rescue	T cruzi HTS
Cc1ccc(S(=O)(=O)Nc2ccc3c(c2)C(=O)N([C@@H](C)CO)C[C@@H](C)[C@@H](CN(C)Cc2ccc(Cl)c(Cl)c2)O3)cc1	nt	-37	64*
C[C@H](CO)N1C[C@H](C)[C@H](CN(C)Cc2ccc(Oc3ccccc3)cc2)Oc2ccc(NC(=O)Nc3ccc(F)cc3)cc2CC1=O	nt	-52	62*
COc1ccc(S(=O)(=O)Nc2ccc3c(c2)C(=O)N([C@@H](C)CO)C[C@H](C)[C@H](CN(C)S(=O)(=O)c2cn(C)cn2)O3)cc1	0	-4	-13
Cc1noc(C)c1S(=O)(=O)Nc1ccc2c(c1)CC(=O)N([C@@H](C)CO)C[C@@H](C)[C@@H](CN(C)C(=O)Nc1ccc(F)cc1)O2	-1	-3	2
O=C(N/N=C\c1ccc2ccccc2c1O)c1ccccc1O	nt	-130	62*
C[C@H]1CN([C@@H](C)CO)C(=O)Cc2cc(NS(=O)(=O)c3cccs3)ccc2O[C@H]1CN(C)Cc1ccc(-c2ccccc2)cc1	nt	-35	57*
C[C@H](CO)N1C[C@H](C)[C@@H](CN(C)Cc2ccc(Oc3ccccc3)cc2)Oc2c(NC(=O)c3nc4ccccc4s3)cccc2C1=O	nt	-26	66*
C[C@H]1CN([C@@H](C)CO)C(=O)c2cccc(NC(=O)c3ccc(-c4nccs4)cc3)c2O[C@H]1CN(C)Cc1ccc(C(=O)Nc2ccccc2N)cc1	-3	-15	71*
COc1ccc(S(=O)(=O)Nc2ccc3c(c2)C(=O)N([C@H](C)CO)C[C@@H](C)[C@H](CN(C)C(=O)Nc2ccc(C(F)(F)F)cc2)O3)cc1	nt	-8	8
CNC[C@H]1Oc2c(NS(=O)(=O)c3ccc(F)cc3)cccc2C(=O)N([C@H](C)CO)C[C@H]1C	0	3	6
C[C@@H]1CCCCO[C@H](CN(C)S(=O)(=O)c2cn(C)cn2)[C@@H](C)CN([C@@H](C)CO)C(=O)c2cc(NC(=O)Nc3ccc(F)cc3)ccc2O1	0	nt	nt
C[C@H]1CN([C@@H](C)CO)C(=O)c2cccc(NC(=O)c3nc4ccccc4s3)c2O[C@@H]1CN(C)Cc1ccc(Cl)c(Cl)c1	0	-13	65*
O=C(N/N=C/c1cc(Br)cs1)c1ccccc1O	-6	-33	-22
C[C@H]1CN([C@@H](C)CO)C(=O)Cc2cc(NC(=O)CCN3CCOCC3)ccc2O[C@@H]1CN(C)C(=O)Nc1ccc2c(c1)OCO2	nt	-1	-22
C[C@H]1CN([C@@H](C)CO)C(=O)Cc2cc(NC(=O)Nc3ccc(C(F)(F)F)cc3)ccc2O[C@H]1CN(C)C(=O)NC1CCCCC1	0	-6	-11
C[C@H](CO)N1C[C@H](C)[C@H](CN(C)Cc2ccc3c(c2)OCO3)Oc2ccc(NC(=O)CCCCCC(=O)Nc3ccccc3N)cc2C1=O	-1	4	-18
Cc1noc(C)c1S(=O)(=O)Nc1ccc2c(c1)C(=O)N([C@@H](C)CO)C[C@@H](C)[C@H](CN(C)S(=O)(=O)c1ccc(F)cc1)O2	nt	6	-6
CNC[C@@H]1Oc2ccc(NS(=O)(=O)c3ccc(Cl)cc3)cc2CC(=O)N([C@H](C)CO)C[C@H]1C	1	5	-27
Cc1ccc(S(=O)(=O)Nc2ccc3c(c2)C(=O)N([C@@H](C)CO)C[C@H](C)[C@@H](CN(C)C(=O)Nc2ccc4c(c2)OCO4)OCCCC[C@H](C)O3)cc1	-1	nt	nt
C[C@@H]1CN([C@H](C)CO)C(=O)c2cccc(NC(=O)c3nc4ccccc4s3)c2O[C@@H]1CN(C)Cc1ccc(-c2ccccc2)cc1	-1	-33	34
C[C@@H]1CN([C@@H](C)CO)C(=O)Cc2cc(NC(=O)Nc3ccc(C(F)(F)F)cc3)ccc2O[C@@H]1CN(C)Cc1ccc(C(F)(F)F)cc1	nt	-19	64*
C[C@@H]1CN([C@H](C)CO)C(=O)c2cccc(NC(=O)Nc3ccc(C(F)(F)F)cc3)c2O[C@H]1CN(C)Cc1ccc(Cl)c(Cl)c1	nt	-36	87*
C[C@H]1CN([C@@H](C)CO)C(=O)c2cccc(NC(=O)c3cnccn3)c2O[C@@H]1CN(C)Cc1ccc(C(=O)Nc2ccccc2N)cc1	0	-14	?
C[C@H]1CN([C@@H](C)CO)C(=O)Cc2cc(NC(=O)CCN3CCOCC3)ccc2O[C@H]1CN(C)S(=O)(=O)c1ccccc1	-1	-2	-5
C[C@H](CO)N1C[C@H](C)[C@H](CN(C)C(=O)NC2CCCCC2)Oc2c(NC(=O)Nc3cccc4ccccc34)cccc2C1=O	1	-35	63*
SMILES	A1 apoptosis 2	INS-1E rescue	T cruzi HTS
C[C@@H]1CN([C@H](C)CO)C(=O)c2cc(NC(=O)Cn3cnnn3)ccc2O[C@H]1CN(C)Cc1ccc(C(=O)Nc2ccccc2N)cc1	-2	-12	29
COc1ccc(S(=O)(=O)N(C)C[C@H]2Oc3c(NC(=O)c4nc5ccccc5s4)cccc3C(=O)N([C@@H](C)CO)C[C@H]2C)cc1	nt	-19	30
COc1ccc(NC(=O)Nc2ccc3c(c2)C(=O)N([C@@H](C)CO)C[C@@H](C)[C@H](CN(C)S(=O)(=O)c2cn(C)cn2)OCCCC[C@H](C)O3)cc1	-1	nt	nt
C[C@@H]1CN([C@@H](C)CO)C(=O)c2cccc(NC(=O)NC3CCCCC3)c2O[C@H]1CN(C)Cc1ccc(C(F)(F)F)cc1	nt	-6	85*
C[C@@H]1CCCCO[C@H](CN(C)CC2CCCCC2)[C@@H](C)CN([C@H](C)CO)C(=O)c2cc(NC(=O)Nc3ccc(F)cc3)ccc2O1	0	-23	67*
C[C@@H]1CN([C@@H](C)CO)C(=O)Cc2cc(NC(=O)Nc3ccc4c(c3)OCO4)ccc2O[C@@H]1CN(C)Cc1ccc2c(c1)OCO2	nt	-9	25
C[C@@H]1CN([C@H](C)CO)C(=O)Cc2cc(NC(=O)Cc3ccccc3)ccc2O[C@H]1CN(C)Cc1ccc(-c2ccccc2)cc1	nt	0	65*
C[C@@H]1CN([C@@H](C)CO)C(=O)c2cc(NS(=O)(=O)c3cn(C)cn3)ccc2O[C@@H](C)CCCCO[C@@H]1CN(C)C(=O)c1ccccc1	-1	nt	nt
Cc1cc(C(=O)Nc2cccc3c2O[C@H](CN(C)C(=O)Nc2ccc4c(c2)OCO4)[C@H](C)CN([C@@H](C)CO)C3=O)n(C)n1	nt	17	13
C[C@H]1CN([C@@H](C)CO)C(=O)c2cccc(NS(=O)(=O)c3ccccc3)c2O[C@H]1CN(C)CC1CC1	-1	0	-3
C[C@H](CO)N1C[C@H](C)[C@@H](CN(C)C(=O)Nc2ccc(C(F)(F)F)cc2)Oc2ccc(NC(=O)Nc3cccc4ccccc34)cc2CC1=O	-1	nt	nt
O=C(NO)c1cccc(C(=O)N/N=C/c2ccc(O)c(O)c2O)c1	-1	8	61*
C[C@H](CO)N1C[C@H](C)[C@H](CN(C)C(=O)Nc2ccccc2)Oc2ncc(C#Cc3cccc(F)c3)cc2C1=O	0	-13	30
